Active and inactive are the calls of the source. No cut-off for these calls is given here. Residues, ends and D or L forms follow the SMILES beside them. *: point of attachment. Boc = CC(C)(C)OC(=O)*; NHBn = c1ccc(CN*)cc1; NHPh = c1ccc(N*)cc1; Bn = c1ccc(C*)cc1

Consider 16 compounds from ChEMBL document CHEMBL1143703, “Linear TMC-95-based proteasome inhibitors” (J Med Chem, 2007).

Series [1] in a line: Inhibition of trypsin-like activity of rabbit reticulocyte 20S proteasome. Also on record: species or system Oryctolagus cuniculus. In outline:
(§1)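 Trypsin-like site: proteasome exposed to 0.1-100 µM compound, fluorogenic substrate hydrolysis read 1 h at 37 °C in pH 7.5 20 mM Tris, 1 mM DTT, 10% glycerol without SDS; 3% DMSO final. Initial rates relative to untreated control: >100% expressed as activation factor, <100% as inhibition; Ki via Vi/V0 = 1/(1+[I]/Ki(app)) or IC50 = Ki(1+[S]/Km).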

The species named for series [2] is Oryctolagus cuniculus. As to the kind of experiment: Inhibition of chymotrypsin-like activity of rabbit reticulocyte 20S proteasome at 100 uM.
For series [3], the species on record is Oryctolagus cuniculus. The series can be described thus: Inhibition of post acid activity of rabbit reticulocyte 20S proteasome at 100 uM.
For series [4], the species on record is Oryctolagus cuniculus. The series can be described thus: Inhibition of trypsin-like activity of rabbit reticulocyte 20S proteasome at 100 uM. In outline:
as §1

A short description of series [5]: Inhibition of chymotrypsin-like activity of rabbit reticulocyte 20S proteasome. Also on record: species or system Oryctolagus cuniculus.
Series [6] is described as follows: Inhibition of post acid activity of rabbit reticulocyte 20S proteasome. Also on record: species or system Oryctolagus cuniculus.
For series [7], the species on record is Oryctolagus cuniculus. As to the kind of experiment: Activation of chymotrypsin-like activity of rabbit reticulocyte 20S proteasome relative to control.
For series [8], the species on record is Oryctolagus cuniculus. The series can be described thus: Activation of trypsin-like activity of rabbit reticulocyte 20S proteasome relative to control. In outline: as §1
Series [9] can be described thus: Stability in RPMI medium in presence of 20% fetal calf serum. Type of series: ADME. Particulars: cattle, RPMI medium with 20% fetal calf serum. In short, it runs like this:
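Compound incubated up to 2 days at 37 °C in RPMI with 20% fetal calf serum. Stopped with ethanol, centrifuged at 4 °C, supernatant analysed by RP-HPLC. Half-life from linear least-squares fit of log[I] versus time, at least five points.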

In series [10] the test system is HeLa. The series can be described thus: Cytotoxicity against human HeLa cells at 50 uM after 48 hrs by MTT assay. Type of series: functional, cell-based. In short, it runs like this:
(§2)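 5 × 10^3 cells grown in triplicate 48 h with or without 50 µM inhibitor. Media: DMEM for HeLa and T-47D; MEM for HEK-293, HuH7 and Hep G2; McCoy for HCT-116; each with 10% FBS, 5% CO2. Survival read by MTT metabolism at 37 °C, relative to DMSO-only control.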

Another series relates to HEK293. As to the kind of experiment: Cytotoxicity against human HEK293 cells at 50 uM after 48 hrs by MTT assay. Type of series: functional, cell-based. In outline:
as §2

The subject of a further series is Huh-7. The series can be described thus: Growth inhibition of human HuH7 cells at 50 uM after 48 hrs by MTT assay. It is filed as functional, cell-based. In outline: as §2
A further series deals with HCT-116. As to the kind of experiment: Growth inhibition of human HCT116 cells at 50 uM after 48 hrs by MTT assay. It is filed as functional, cell-based. In outline:
as §2

The next series concerns T47D. The series can be described thus: Growth inhibition of human T47D cells at 50 uM after 48 hrs by MTT assay. Type of series: functional, cell-based. In outline: as §2
Another series concerns HepG2. The series can be described thus: Growth inhibition of human HepG2 cells at 50 uM after 48 hrs by MTT assay. It is filed as functional, cell-based. In short, it runs like this:
as §2

The test system of series [11] is HeLa. The series can be described thus: Cytotoxicity against human HeLa cells by MTT assay. Type of series: functional, cell-based.

On to `CCOC(=O)[C@H](Cc1c[nH]c2c(Br)cccc12)NC(=O)[C@H](CC(C)C)NC(=O)[C@H](Cc1ccc(OCc2ccccc2)c(I)c1)NC(=O)OC(C)(C)C`, for which the Ki in series [1], in series [5] and in series [6] was above 100 µM in each case. Moreover, the inhibition in the series filed under Oryctolagus cuniculus [2], in the series listed under Oryctolagus cuniculus [3] and in the series filed under Oryctolagus cuniculus [4] was below 20% in each case.
For `CC(C)C[C@H](NC(=O)[C@H](Cc1ccc(OCc2ccccc2)cc1)NC(=O)OC(C)(C)C)C(=O)N[C@@H](Cc1c[nH]c2ccccc12)C(=O)NCc1ccccc1` (Boc-Tyr(Bn)-Leu-Trp-NHBn), the inhibition in the series listed under Oryctolagus cuniculus [3] was below 20%. In addition, the Fold change in the series listed under Oryctolagus cuniculus [7] was 1.3; in the series filed under Oryctolagus cuniculus [8], 1.9. This compound returned a Ki in series [6] above 100 µM.
Compound `CC(C)(C)OC(=O)NCCCC[C@H](NC(=O)[C@H](Cc1ccc(OCc2ccccc2)cc1)NC(=O)OC(C)(C)C)C(=O)N[C@@H](Cc1c[nH]c2ccccc12)C(=O)NCc1ccccc1` (Boc-Tyr(Bn)-Lys(Boc)-Trp-NHBn) had an inhibition in the series filed under Oryctolagus cuniculus [3] below 20%. Also, the Fold change in the series listed under Oryctolagus cuniculus [7] was found to be 1.3; in the series filed under Oryctolagus cuniculus [8], 1.8. In addition, in series [6], the Ki was above 100 µM.
In the case of `COC(=O)[C@H](Cc1c[nH]c2c(Br)cccc12)NC(=O)[C@H](C)NC(=O)[C@H](Cc1ccc(OCc2ccccc2)c(I)c1)NC(=O)OC(C)(C)C`, the Ki in [1] was above 100 µM; in series [5] it was above 100 µM; in series [6] it was 96.4 µM. Also, the inhibition in the series filed under Oryctolagus cuniculus [2] and in the series filed under Oryctolagus cuniculus [4] was below 20% in each case.
As to `COC(=O)[C@@H]1Cc2c[nH]c3c(cccc23)-c2ccc(cc2OC)C[C@H](NC(=O)OC(C)(C)C)C(=O)N[C@@H](C)C(=O)N1`, the Ki in series [1] was above 100 µM; in [5], above 100 µM; in series [6] it was 37.1 µM. In addition, the inhibition in the series listed under Oryctolagus cuniculus [2], in the series listed under Oryctolagus cuniculus [3] and in the series listed under Oryctolagus cuniculus [4] was below 20% in each case.
In the case of `CC(C)(C)OC(=O)N[C@@H](Cc1ccc(OCc2ccccc2)cc1)C(=O)N[C@@H](CC(N)=O)C(=O)N[C@@H](Cc1c[nH]c2ccccc12)C(=O)Nc1ccccc1` (Boc-Tyr(Bn)-Asn-Trp-NHPh), the inhibition in the series listed under Oryctolagus cuniculus [3] is below 20%. The Fold change turned out to be 1.5 in the series listed under Oryctolagus cuniculus [7] and 1.6 in the series filed under Oryctolagus cuniculus [8]. This compound also displayed a Ki in series [6] above 100 µM.
For the compound `C[C@H](NC(=O)[C@H](Cc1ccc(OCc2ccccc2)cc1)NC(=O)OC(C)(C)C)C(=O)N[C@@H](Cc1c[nH]c2ccccc12)C(=O)NCCCCNC(=O)OC(C)(C)C`, the inhibition in the series listed under Oryctolagus cuniculus [3] is below 20%. Also, the Fold change in the series filed under Oryctolagus cuniculus [7] is 1.5; in the series filed under Oryctolagus cuniculus [8] it was 3.2. In series [6], the Ki is above 100 µM.
Regarding `C[C@H](NC(=O)[C@H](Cc1ccc(OCc2ccccc2)c(I)c1)NC(=O)OC(C)(C)C)C(=O)N[C@@H](Cc1c[nH]c2c(Br)cccc12)C(=O)O`, the Ki in [1] worked out at 3 µM; in [5], 1.6 µM; in [6], 2.8 µM. Also, the half-life in series [9] was 2220 min.
In the case of `CC(C)(C)OC(=O)N[C@@H](Cc1ccc(OCc2ccccc2)cc1)C(=O)N[C@@H](CCCN(C(=N)NC(=O)OCc1ccccc1)C(=O)OCc1ccccc1)C(=O)N[C@@H](Cc1c[nH]c2ccccc12)C(=O)Nc1ccc(O)cc1`, the inhibition constant Ki in series [1], in series [5] and in [6] was above 100 µM each time. In addition, the inhibition in the series listed under Oryctolagus cuniculus [2], in the series listed under Oryctolagus cuniculus [3] and in the series listed under Oryctolagus cuniculus [4] was below 20% throughout.
`CC(C)(C)OC(=O)NCCCCNC(=O)[C@H](Cc1c[nH]c2ccccc12)NC(=O)[C@H](CCCCNC(=O)OC(C)(C)C)NC(=O)[C@H](Cc1ccc(OCc2ccccc2)cc1)NC(=O)OC(C)(C)C` displayed an inhibition in the series filed under Oryctolagus cuniculus [3] below 20%. The values for the Fold change in the series listed under Oryctolagus cuniculus [7] and in the series filed under Oryctolagus cuniculus [8] were 1.6 and 1.9, respectively. This compound came in with a Ki in [6] above 100 µM.
`C[C@H](NC(=O)[C@H](Cc1ccc(OCc2ccccc2)cc1)NC(=O)OC(C)(C)C)C(=O)N[C@@H](Cc1c[nH]c2ccccc12)C(=O)Nc1ccc(O)cc1`: the figures for the inhibitory constant (Ki) in series [1], in series [5] and in series [6] were above 100 µM, 65.7 µM and 1 µM, respectively. Further, the inhibition in the series filed under Oryctolagus cuniculus [4] is below 20%. The result in the series on HeLa [10], in the series on HEK293, in the series with Huh-7, in the series with HCT-116 and with T47D was Active. The outcome in the series with HepG2 was inactive. The IC50 in the series with HeLa [11] worked out at 15 µM.
In turn, `CC(C)(C)OC(=O)NCCCCNC(=O)[C@H](Cc1c[nH]c2ccccc12)NC(=O)[C@H](CC(N)=O)NC(=O)[C@H](Cc1ccc(OCc2ccccc2)cc1)NC(=O)OC(C)(C)C` showed an inhibition in the series filed under Oryctolagus cuniculus [3] below 20%. The Fold change in the series filed under Oryctolagus cuniculus [7] is 1.6; in the series filed under Oryctolagus cuniculus [8], 2.2. Besides, the Ki in [6] was above 100 µM.
In turn, `C[C@H](NC(=O)[C@H](Cc1ccc(OCc2ccccc2)cc1)NC(=O)OC(C)(C)C)C(=O)N[C@@H](Cc1c[nH]c2ccccc12)C(=O)Nc1ccccc1` (Boc-Tyr(Bn)-Ala-Trp-NHPh) came in with an inhibition in the series filed under Oryctolagus cuniculus [3] below 20%. Moreover, the Fold change amounted to 1.4 in the series listed under Oryctolagus cuniculus [7] and 1.6 in the series listed under Oryctolagus cuniculus [8]. Also, the Ki in series [6] is above 100 µM.
Take `CCOC(=O)[C@H](Cc1c[nH]c2c(Br)cccc12)NC(=O)[C@H](CC(C)C)NC(=O)[C@H](Cc1ccc(OC)c(I)c1)NC(=O)OC(C)(C)C`: the Ki in [1], in [5] and in series [6] was above 100 µM each time. For the same compound, the inhibition in the series listed under Oryctolagus cuniculus [2] and in the series filed under Oryctolagus cuniculus [4] was below 20% throughout.
`CC(C)(C)OC(=O)N[C@@H](Cc1ccc(OCc2ccccc2)cc1)C(=O)N[C@@H](CC(N)=O)C(=O)N[C@@H](Cc1c[nH]c2ccccc12)C(=O)NCc1ccccc1` (Boc-Tyr(Bn)-Asn-Trp-NHBn) had a Fold change in the series listed under Oryctolagus cuniculus [8] of 2.2. The half-life in series [9] is 390 min. Besides, the inhibition constant Ki in series [5] was 59.3 µM; in [6], 84.2 µM.
Turning to `CC(C)(C)OC(=O)N[C@@H](Cc1ccc(OCc2ccccc2)cc1)C(=O)N[C@@H](CC(N)=O)C(=O)N[C@@H](Cc1c[nH]c2ccccc12)C(=O)Nc1ccc(O)cc1`, the results for the Ki in series [1], in [5] and in series [6] were above 100 µM, above 100 µM and 23.4 µM, respectively. Also, the inhibition in the series filed under Oryctolagus cuniculus [4] was below 20%.
